Measurements taken from ChEMBL document CHEMBL2021764, “2-Aminothiophenes as building blocks in heterocyclic synthesis: synthesis and antimicrobial evaluation of a new class of pyrido[1,2-a]thieno[3,2-e]pyrimidine, quinoline and pyridin-2-one derivatives” (2012).

Legend:
Assay type in all cases: functional
[1] = tested on: Candida albicans; test: Antifungal activity against Candida albicans 155965 at 100 mg/ml after 48 hrs by agar-well diffusion technique; settings: Candida albicans, 155965, 48 h; read-out: DIZ
Method in brief: (§1)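 0.1 ml of the yeast spread on potato dextrose agar. 4 mm wells were cut with a sterile cork borer and filled with test solution. Plates were incubated at 25 °C for 48 h. Inhibition zones around the wells were measured, and the mean of 3 replicas was recorded. Cycloheximide served as the antifungal reference.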

[2] = tested on: Saccharomyces cerevisiae; test: Antifungal activity against Saccharomyces cerevisiae 156250 at 100 mg/ml after 48 hrs by agar-well diffusion technique; settings: Saccharomyces cerevisiae, 156250, 48 h; read-out: DIZ; method in brief: as §1
[3] = tested on: Escherichia coli; test: Antibacterial activity against Escherichia coli 124300 at 1 mg/ml after 24 hrs by agar-well diffusion technique; settings: Escherichia coli, 124300, 24 h; read-out: DIZ
Method in brief: (§2)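 Each bacterial strain (0.1 ml) was spread on nutrient agar, and 4 mm wells were cut with a sterile cork borer. Wells were loaded with test chemical at a final 1 mg ml^-1, then incubated at 37 °C for 24 h. Inhibition zone diameters around the wells were measured, averaged over 3 replicas.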

[4] = tested on: Saccharomyces cerevisiae; test: Antifungal activity against Saccharomyces cerevisiae 156250 at 1 mg/ml after 48 hrs by agar-well diffusion technique; settings: Saccharomyces cerevisiae, 156250, 48 h; read-out: DIZ
Method in brief: (§3)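 Yeast (0.1 ml) was spread on potato dextrose agar, and 4 mm wells were cut with a sterile cork borer. Wells were loaded with test chemical at a final 1 mg ml^-1, then incubated at 25 °C for 48 h. Inhibition zones around the wells were measured, averaged over 3 replicas.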

[5] = tested on: Staphylococcus aureus; test: Antibacterial activity against Staphylococcus aureus 155554A at 1 mg/ml after 24 hrs by agar-well diffusion technique; settings: read-out: DIZ; method in brief: as §2
[6] = tested on: Bacillus subtilis; test: Antibacterial activity against Bacillus subtilis 154921 at 1 mg/ml after 24 hrs by agar-well diffusion technique; settings: Bacillus subtilis, 154921, 24 h; read-out: DIZ; method in brief: as §2
[7] = tested on: Pseudomonas aeruginosa; test: Antibacterial activity against Pseudomonas aeruginosa 155250A at 1 mg/ml after 24 hrs by agar-well diffusion technique; settings: read-out: DIZ; method in brief: as §2
[8] = tested on: Serratia marcescens; test: Antibacterial activity against Serratia marcescens 155449 at 1 mg/ml after 24 hrs by agar-well diffusion technique; settings: Serratia marcescens, 155449, 24 h; read-out: DIZ; method in brief: as §2
[9] = tested on: Candida albicans; test: Antifungal activity against Candida albicans 155965 at 1 mg/ml after 48 hrs by agar-well diffusion technique; settings: Candida albicans, 155965, 48 h; read-out: DIZ; method in brief: as §3
[10] = tested on: Pseudomonas aeruginosa; test: Antibacterial activity against Pseudomonas aeruginosa 155250A at 100 mg/ml after 24 hrs by agar-well diffusion technique; settings: read-out: DIZ
Method in brief: (§4)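 The penicillin reference was applied at 100 mg ml^-1 in 4 mm wells on nutrient agar plates spread with 0.1 ml of each bacterial strain. Plates were incubated at 37 °C for 24 h, and inhibition zones were measured as the average of 3 replicas.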

[11] = tested on: Staphylococcus aureus; test: Antibacterial activity against Staphylococcus aureus 155554A at 100 mg/ml after 24 hrs by agar-well diffusion technique; settings: read-out: DIZ
Method in brief: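 0.1 ml of the bacterial strain spread on nutrient agar. 4 mm wells were cut with a sterile cork borer and filled with test solution. Plates were incubated at 37 °C for 24 h. Inhibition zone diameters were measured around the wells, and the average of 3 replicas was recorded. Penicillin served as the antibacterial reference.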

[12] = tested on: Bacillus subtilis; test: Antibacterial activity against Bacillus subtilis 154921 at 100 mg/ml after 24 hrs by agar-well diffusion technique; settings: Bacillus subtilis, 154921, 24 h; read-out: DIZ; method in brief: as §4
[13] = tested on: Escherichia coli; test: Antibacterial activity against Escherichia coli 124300 at 100 mg/ml after 24 hrs by agar-well diffusion technique; settings: Escherichia coli, 124300, 24 h; read-out: DIZ; method in brief: as §4
[14] = tested on: Serratia marcescens; test: Antibacterial activity against Serratia marcescens 155449 at 100 mg/ml after 24 hrs by agar-well diffusion technique; settings: Serratia marcescens, 155449, 24 h; read-out: DIZ; method in brief: as §4

| SMILES | zone of inhibition at 100000 µg/mL [1] [mm] | zone of inhibition at 100000 µg/mL [2] [mm] | zone of inhibition at 1000 µg/mL [3] [mm] | zone of inhibition at 1000 µg/mL [4] [mm] | zone of inhibition at 1000 µg/mL [5] [mm] | zone of inhibition at 1000 µg/mL [6] [mm] | zone of inhibition at 1000 µg/mL [7] [mm] | zone of inhibition at 1000 µg/mL [8] [mm] | zone of inhibition at 1000 µg/mL [9] [mm] | zone of inhibition at 100000 µg/mL [10] [mm] | zone of inhibition at 100000 µg/mL [11] [mm] | zone of inhibition at 100000 µg/mL [12] [mm] | zone of inhibition at 100000 µg/mL [13] [mm] | zone of inhibition at 100000 µg/mL [14] [mm] |
| --- | --- | --- | --- | --- | --- | --- | --- | --- | --- | --- | --- | --- | --- | --- |
| C[C@@H]1C[C@@H]([C@H](O)CC2CC(=O)NC(=O)C2)C(=O)[C@@H](C)C1 [CYCLOHEXIMIDE] | 0 | 40 |  |  |  |  |  |  |  |  |  |  |  |  |
| Cc1ccc(-c2c(C#N)c(=N)n3c([nH]c(=O)c4c(-c5ccccc5)csc43)c2C#N)cc1 |  |  | 2.6 | 0.7 | 0 | 2 | 6 | 3.3 | 0 |  |  |  |  |  |
| N#Cc1cc(C#N)c2[nH]c(=O)c3c(-c4ccccc4)csc3n2c1=N |  |  | 4 | 1.3 | 0 | 2 | 9 | 6.6 | 2.6 |  |  |  |  |  |
| CC1(C)S[C@@H]2[C@H](NC(=O)Cc3ccccc3)C(=O)N2[C@H]1C(=O)O [PENICILLIN G] |  |  |  |  |  |  |  |  |  | 30 | 40 | 4.6 | 8.6 | 7 |
| N#Cc1c(-c2ccc([N+](=O)[O-])cc2)c(C#N)c2[nH]c(=O)c3c(-c4ccc(Cl)cc4)csc3n2c1=N |  |  | 5.3 | 1.3 | 0 | 4 | 6 | 4 | 2.6 |  |  |  |  |  |
| COc1ccc(-c2c(C#N)c(=N)n3c([nH]c(=O)c4c(-c5ccccc5)csc43)c2C#N)cc1 |  |  | 3.3 | 0 | 0 | 2 | 14 | 2 | 0 |  |  |  |  |  |
